Screening results: PubChem BioAssay, Sanford-Burnham Center for Chemical Genomics
Only some compounds are listed: those with a hit (about 1.8% of all), similar ones and a draw of the others.
CHOP UPR activ – activators of apoptotic CHOP UPR arm, primary screen, cell-based, CHO-CHOP luciferase reporter, luminescence, uHTS. UPR activation; percent of tunicamycin response over DMSO baseline. AID 449763, 2010. activation, % at 10 µM. 0.34% of 330,000 active;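 active = at 10 µM dose, activation of 40% or more, normalized to positive control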;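 note: 100% = tunicamycin at 10 µg/mL and 0% = DMSO alone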
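Test system: CHO CHOP reporter cells. Input: 500 CHO-CHOP cells per well. Medium: F12 with 10% FBS. Technique: luciferase luminescence. Measure: percent activation relative to tunicamycin control. Dosing: 10 µM compound, 0.5% DMSO. Timing: 16-18 h cell attachment, then 6 h compound exposure, 37 °C.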
CRFBP-R2 block – antagonists of CRF-BP/CRF-R2 complex, primary screen, cell-based, HEK293, calcium dye fluorescence, uHTS; CRF-induced calcium fluorescence; 0.59% of 350,000 active; AID 588475, 2011; inhibition, % at 11.8 µM;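 active = inhibition of the ligand-induced calcium signal above about 50% at the single tested concentration, limit read from the data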
XBP1 UPR activ – activators of adaptive XBP1 UPR arm, primary screen, cell-based, CHO-XBP1 luciferase reporter, luminescence, uHTS; activation, % at 20 µM; 0.33% of 330,000 active; IRE1-XBP1 UPR activation; percent of tunicamycin response, DMSO as zero;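 active = versus positive control, 20 µM dose yields 30% or more activation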;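 note: 100% = tunicamycin at 10 µg/mL and 0% = DMSO only wells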
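Material – CHO cell line with stable XBP1 luciferase reporter · Buffer or medium – F12 plus 10% FBS · Compound – single point, 20 µM final compound, 1% DMSO · Schedule – 16-18 h cell attachment at 37 °C, then 6 h compound exposure · Signal – Steady-Glo luminescence read · Benchmarks – high control tunicamycin 10 µg/mL final, low control DMSO vehicle only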
697 NFkB inh – inhibitors of PMA/ionomycin-induced NF-kB reporter, 697 cells, primary screen, B-cell NF-kB inhibitor project, cell-based, luminescence, uHTS. inhibition, % at 4 µM. 697 B-cell NF-kB luciferase reporter, 16 h. 0.33% of 330,000 active; in the data active = inhibition above about 35%
Jurkat NFkB inh – inhibitors of induced NF-kB luciferase reporter, primary screen, TCR NF-kB activation inhibitor project, cell-based, luminescence, uHTS; Jurkat, PMA/ionomycin-induced NF-kB luciferase reporter; inhibition, % at 4 µM; 0.53% of 330,000 active; AID 435003, 2010; in the data active = inhibition above about 50%
697 NFkB conf – PMA/ionomycin-induced NF-kB reporter inhibitors, 697 retest, confirmation, B-cell NF-kB inhibitor project, cell-based, luminescence, single concentration | 35% of 2,000 active | inhibition, % at 4 µM | AID 449746, 2010 | 697 B-cell NF-kB luciferase, 16 h | shares compounds with 697 NFkB inh; in the data active = inhibition mostly above about 28%, no sharp cut-off; inactive = mostly below about 22%
Active calls of the source: *; i = inactive; . = not tested or not shown.

SMILES | CHOP UPR activ | CRFBP-R2 block | XBP1 UPR activ | 697 NFkB inh | Jurkat NFkB inh | 697 NFkB conf
Cc1cccc(C(=O)n2c(=S)nc3ccccn32)c1 | -3.0 | 9.1 | -3.7 | -336.7 | -132.3 | -291.2
O=C(CSc1nnnn1-c1cccc(F)c1)NC1CC1 | 0.7 | -2.8 | 1.0 | 6.5 | -2.4 | .
S=C(Nc1ccccc1Cl)N1CCC(c2ccccc2)C1 (centres undefined) | 3.5 | 1.1 | -2.0 | -117.6 | -96.4 | .
Cc1cc(OC(=O)c2ccccc2Cl)cc(=O)n1C | -0.2 | -0.2 | -3.5 | 39.1* | 10.0 | 47.5*
CSCCC1NC(=O)C(C(C)=NNC(N)=O)=C1O (centres undefined) | . | -9.9 | . | . | . | .
COc1ccc2nc(NC(=O)c3ccccc3O)sc2c1 | 3.9 | 9.7 | -5.8 | -308.8 | -70.0 | -223.8
CCOc1ccccc1NC(=O)c1nc[nH]c1C(=O)Nc1ccccc1OCC | 3.3 | 2.1 | 5.5 | -29.7 | 28.3 | .
COC(=O)c1ccc(/C=C2/SC(=S)N(CCCC(=O)Nc3ccc(O)cc3)C2=O)cc1 | -4.6 | 9.0 | -7.5 | 11.7 | 12.4 | .
CCOC(=O)c1cc2c(c(CCO)n1)[C@H](CCO)N(S(=O)C(C)(C)C)C2 (some centres undefined) | . | 2.9 | . | . | . | .
COC(=O)c1ccc(-c2nc(CN3CCN(C(=O)c4ccco4)CC3)c(C)o2)cc1 | . | -10.7 | . | . | . | .
O=C(O)C1C2C=CC(O2)C1C(=O)Nc1cccc(C(F)(F)F)c1 (centres undefined) | 2.2 | -0.9 | -3.2 | -1.0 | -11.1 | .
Cc1ccc(-n2ncc3c(NCc4cccnc4)ncnc32)cc1C | 9.3 | -10.7 | -2.9 | -260.8 | -104.1 | -265.8
CC(=O)OCCCNc1cc(Sc2nc3ccccc3s2)c2nonc2c1[N+](=O)[O-] | -10.3 | -21.5 | -6.5 | 7.6 | 13.0 | .
CC(C)(C)c1cc(CCC(=O)Nc2ccncc2)cc(C(C)(C)C)c1O | 0.2 | 15.6 | -0.3 | 0.4 | 13.4 | .
COc1cc2nc3n(c(=O)c2cc1OC)-c1ncccc1C(=O)NC3Cc1ccccc1 (centres undefined) | . | -3.8 | . | . | . | .
O=C(Oc1cccc(/C=N/Nc2nc(N3CCOCC3)nc(N3CCOCC3)n2)c1)c1ccco1 | -1.6 | -13.6 | 1.6 | 44.3* | -6.4 | 24.6*
Cn1nnnc1Sc1ncnc2scc(Br)c12 | -6.5 | -4.8 | -7.8 | 36.9* | -1.0 | 60.0*
Cc1nn(CC2CC2)c(=O)n1-c1ccc(Cl)cc1 | -0.4 | 2.0 | -0.8 | 0.0 | 0.4 | .
COc1ccc(CCN2C(=O)CSC2c2ccc(OC)c(OC)c2)cc1OC (centres undefined) | -1.1 | 10.4 | -2.1 | -18.9 | -3.9 | .
Cc1ccc(C(=O)CSc2cc(C)[nH]c(=O)n2)cc1 | 0.0 | 5.8 | -1.0 | -86.5 | -130.1 | .
C(=N\Nc1nc(N2CCOCC2)nc(N2CCOCC2)n1)/c1cccnc1 | -2.3 | 4.0 | 0.8 | 30.2 | 0.3 | .
Fc1ccc(Nc2nc3ccccc3s2)cc1 | 3.2 | -7.6 | 4.3 | -54.8 | -94.0 | .
Cc1ccc(S(=O)(=O)N2C[C@H]3C(=O)C[C@@H](c4cccc(Cl)c4)N(S(=O)(=O)c4ccc(C)cc4)[C@H]3C[C@H]2c2ccccc2)cc1 | . | 2.9 | . | . | . | .
Cc1ccccc1Cn1ccc(NC(=O)c2nn3cccnc3c2Cl)n1 | 2.4 | 12.5 | 4.0 | -6.7 | -17.9 | .
Cc1nnc2c3ccccc3c(-c3cccc4ccccc34)nn12 | . | 19.1 | . | . | . | .
SMILES | CHOP UPR activ | CRFBP-R2 block | XBP1 UPR activ | 697 NFkB inh | Jurkat NFkB inh | 697 NFkB conf
Cc1nnc2c3ccccc3c(-c3ccccc3)nn12 | -1.2 | -8.3 | 5.0 | 43.4* | -7.2 | 32.2*
CC(=O)N1N=C(c2cccs2)CC1c1cccs1 (centres undefined) | -1.5 | -7.0 | -2.1 | -5.8 | -4.1 | .
COc1ccc(NC(=O)CNc2ccc(OC)c(S(=O)(=O)N3CCOCC3)c2)cc1 | . | -3.6 | . | . | . | .
Cc1ccc(/C=C/c2nc3ccccc3c(=O)[nH]2)cc1 | -5.2 | -11.7 | -6.7 | -253.6 | -73.5 | -254.8
COC(=O)c1[nH]c2ccc(C)cc2c1NC(=O)CN1CCc2cc(OC)c(OC)cc2C1 | -3.3 | 4.9 | 1.9 | 2.6 | -8.8 | .
CCCN(CC(=O)Nc1ccccc1C)C(=O)CCN1C(=O)c2cccc([N+](=O)[O-])c2C1=O | -1.4 | -3.5 | 1.4 | -7.3 | 9.8 | .
O=C(Cc1ccc(-c2ccccc2)cc1)NCc1cccnc1 | -1.7 | 2.8 | -0.4 | -15.4 | 47.2 | .
COc1cc2c(c(OC)c1OC)-c1ccc(OC)c(=O)cc1C(N)CC2 (centres undefined) | . | -6.0 | . | . | . | .
CCCOc1ccc(NC(=O)C(=O)NCCCn2ccnc2)cc1 | 1.2 | 4.4 | -1.7 | 56.0* | 10.8 | 53.4*
CC(=O)c1ccc(NC(=O)c2cnn3ccccc23)cc1 | -0.4 | -1.5 | -3.2 | 36.4* | 0.4 | 17.1
CNC(=O)c1cc(Nc2nnc(-c3ccc(O)cc3)c3ccccc23)ccc1OC | -1.2 | 22.9 | 3.5 | 35.4* | 8.3 | 28.9*
CCOc1ccc(NC(=O)CN(C)C(=O)c2ccc3c(c2)S(=O)(=O)N=C2CCCCCN23)cc1OCC | . | 5.3 | . | . | . | .
C/C(=N\NC1=NCCN1)c1ccc(Cl)cc1 | -0.3 | 4.1 | 3.0 | 1.3 | 23.9 | .
NC(=S)NN=C1Cc2cccc3cccc1c23 | . | 6.7 | . | . | . | .
O=S(=O)(Nc1cccc(S(=O)(=O)N2CCCCC2)c1)c1ccc(Cl)s1 | -1.6 | 10.4 | 8.6 | 8.4 | 1.4 | .
Fc1cccc(NC(=S)N2CCn3cccc3C2c2cccnc2)c1 (centres undefined) | -1.4 | -10.8 | 1.1 | -7.1 | 2.9 | .
O=C1CC2(CCN(C(=O)c3cccc(Br)c3)CC2)Oc2ccccc21 | 1.8 | 8.5 | -1.5 | 5.4 | 0.3 | .
CC(C)CN(C(=O)COC(=O)C12CC3CC(CC(C3)C1)C2)c1c(N)n(Cc2ccccc2)c(=O)[nH]c1=O | 4.7 | -8.5 | -5.1 | 50.4* | 13.6 | 52.0*
COc1ccc(O)c(/C=N/Nc2nc(C)cc(-c3ccccc3)n2)c1 | 6.3 | -1.4 | -1.6 | 3.0 | 5.9 | .
Cc1ccnc(NS(=O)(=O)c2cc([N+](=O)[O-])ccc2C)c1 | -1.8 | 6.0 | -3.9 | 36.5* | -6.4 | -4.3
COc1cc(/C=N/Nc2nc(Nc3ccccc3)nc(N3CCOCC3)n2)ccc1OC(=O)c1ccco1 | 8.9 | -21.9 | 8.4 | 48.9* | -45.3 | 38.7*
